From PubChem BioAssay
Rows were chosen to be rich in hits. Some 2% of all compounds tested hit in one or more screens of this group.
Bfl-1 A1 inh: caspase 3/7 activation in MEF A1-2A-BIM cells, primary screen, A1 inhibitor project, cell-based, luminescence, HTS. hit rate 0.066% among 330,000. caspase activation, % (no concentration beside the values). AID 2462, 2010. Caspase-Glo 3/7 luminescence, 3 h; percent of clofoctol response, vehicle zero;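 active = over half of replicate activation scores above 10%, or exactly half above 10 with the replicate mean above 10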
UPR CHOP act: activators of apoptotic CHOP UPR arm, primary screen, cell-based, CHO-CHOP luciferase reporter, luminescence, uHTS. activation, % at 10 µM. hit rate 0.34% among 330,000. UPR activation; percent of tunicamycin response over DMSO baseline;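 active = at 10 µM dose, activation of 40% or more, normalized to positive control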;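 also: 100% = tunicamycin at 10 µg/mL and 0% = DMSO alone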
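measured by = luciferase luminescence | assay system = CHO-CHOP cells, stable luciferase reporter of PERK-eIF2a-CHOP signalling | amount = 500 reporter cells seeded per well | timing = 6 h compound exposure at 37 °C after overnight seeding | controls = positive tunicamycin 10 µg/mL, negative DMSO alone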
MC4R barr agon: MC4R agonists recruiting beta-arrestin, primary screen, cell-based, luminescence, agonist arm of biased-ligand search; hit rate 0.98% among 360,000; U2OS MC4R beta-arrestin complementation; percent of melanotan II response, DMSO zero; AID 540308, 2011; activation, % at 8.9 µM; Melanocortin receptor 4 (Homo sapiens), P32245;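 active = activation above a per-plate cutoff, the mean activation of sample wells on that plate plus 3 SD, cut at about 8% in these data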
Target sequence (P32245 whole entry, looked up): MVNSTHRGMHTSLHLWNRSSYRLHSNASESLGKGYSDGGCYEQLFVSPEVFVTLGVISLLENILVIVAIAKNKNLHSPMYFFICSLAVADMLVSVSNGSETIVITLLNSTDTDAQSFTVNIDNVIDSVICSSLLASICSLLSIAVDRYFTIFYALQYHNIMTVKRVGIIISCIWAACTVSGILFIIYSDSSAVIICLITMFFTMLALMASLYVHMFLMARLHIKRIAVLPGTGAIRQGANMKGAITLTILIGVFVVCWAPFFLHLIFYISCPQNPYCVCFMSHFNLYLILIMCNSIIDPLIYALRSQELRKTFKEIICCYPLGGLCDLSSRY
MC4R antagonist: MC4R antagonists of cAMP signaling, primary screen, cell-based, TR-FRET, antagonist arm of biased-ligand search | Melanocortin receptor 4 (Homo sapiens), P32245 | MC4R-expressing cells, MTII-stimulated cAMP, LANCE TR-FRET | inhibition, % at 6.5 µM | hit rate 0.48% among 360,000;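 active = inhibition above its plate's cutoff, the mean of tested wells on that plate plus 3 SD, cut at about 29% in these data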;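 also: 0% = Melanotan II alone and 100% = Melanotan II plus saturating MCL0020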
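Test system: U2OS cells stably expressing human melanocortin 4 receptor (MC4R); also added: Melanotan II challenge; compound: 6.5 µM single dose; timing: 30-min compound preincubation, 1-h Melanotan II challenge, 1-h detection, room temperature; signal: Eu-cAMP/anti-cAMP TR-FRET, emission 671 nm; repeats: one well per compound, no replicates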
UPR XBP1 act: activators of adaptive XBP1 UPR arm, primary screen, cell-based, CHO-XBP1 luciferase reporter, luminescence, uHTS; IRE1-XBP1 UPR activation; percent of tunicamycin response, DMSO as zero; activation, % at 20 µM; hit rate 0.33% among 330,000; AID 463104, 2010;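 active = versus positive control, 20 µM dose yields 30% or more activation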;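 also: 100% = tunicamycin at 10 µg/mL and 0% = DMSO only wells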
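Assay system: IRE1-XBP1 luciferase reporter CHO line. Input: 1000 cells/well. Buffer or medium: F12 with 10% serum. Doses: 20 µM, 1% DMSO. Times: overnight seeding at 37 °C, 6 h compound treatment at 37 °C. Technique: Steady-Glo luciferase glow luminescence, 10 min after reagent addition.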
UPR XBP1 confirm: IRE1-XBP1 UPR arm activators, confirmation, cell-based, CHO-XBP1 luciferase reporter, luminescence, single concentration | shares compounds with UPR XBP1 act | activation, % at 20 µM | hit rate 63% among 1,000 | AID 485299, 2010;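 active = reporter signal at least 30% of the positive control's activation in two or more of four replicate wells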;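 also: plate controls were DMSO negative control for no effect and tunicamycin 10 µg/mL positive control for full effect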
The depositor's hits bear a star.

What do the screens show for `COc1ccc(C2NCCc3c2[nH]c2ccccc32)cc1COc1ccc(F)cc1` (centres undefined)?
Bfl-1 A1 inh: 1.1; UPR CHOP act: 0.3; MC4R barr agon: 24.1*; MC4R antagonist: -3.1; UPR XBP1 act: 31.7*; UPR XBP1 confirm: 39.2*

How did COC(=O)c1ccccc1NC(=O)c1cc(-c2cccs2)on1 do in these assays?
Bfl-1 A1 inh: -0.1; UPR CHOP act: 20.1; MC4R barr agon: -0.3; MC4R antagonist: 5.3; UPR XBP1 act: 32.1*; UPR XBP1 confirm: 3.5

How did COc1ccc(C(N)c2csc(Nc3nncc4ccccc34)n2)cc1 (centres undefined) do in these assays?
MC4R barr agon: 3.9; MC4R antagonist: -12.2

What do the screens show for `O=C(O)c1cc2c([nH]c1=O)CCCC2`?
Bfl-1 A1 inh: -0.9; UPR CHOP act: -0.8; MC4R barr agon: -0.7; MC4R antagonist: 1.9; UPR XBP1 act: 2.5

How did CN(C)S(=O)(=O)c1ccc(-c2csc(N/N=C/c3ccco3)n2)cc1 do in these assays?
Bfl-1 A1 inh: 0.0; UPR CHOP act: 2.5; MC4R barr agon: 2.9; MC4R antagonist: 7.5; UPR XBP1 act: -4.6

How did CCOC(=O)c1sc(N2C(=O)C(O)=C(C(=O)c3ccc(C)o3)C2c2ccc(OC)c(OC)c2)nc1C (centres undefined) do in these assays?
Bfl-1 A1 inh: -1.7; UPR CHOP act: -0.3; MC4R barr agon: -4.1; MC4R antagonist: 27.5; UPR XBP1 act: 4.1

Results for CCOC(=O)c1sc(NC(=O)CN2C(=O)NC3(CCC(C)CC3)C2=O)c(C(=O)OCC)c1C (centres undefined) ?
Bfl-1 A1 inh: -0.8; UPR CHOP act: 12.1; MC4R barr agon: 0.0; MC4R antagonist: -2.6; UPR XBP1 act: 30.8*; UPR XBP1 confirm: 23.7

Results for NC1=NC[C@@H](CC2CCCCC2)N1CCc1cc(C(F)(F)F)cc(C(F)(F)F)c1 ?
Bfl-1 A1 inh: 1.3; UPR CHOP act: 1.2; MC4R barr agon: 6.4; MC4R antagonist: 12.6; UPR XBP1 act: 49.0*; UPR XBP1 confirm: 54.9*

How did COC(=O)C(C(=O)OC)[C@@H]1C=C[C@H](C[N+](=O)[O-])N(C(C)=O)C1 do in these assays?
MC4R barr agon: -1.1; MC4R antagonist: 0.5

What do the screens show for `Cc1cc(C)c2c(n1)sc1c(-c3ccccc3)c(C#N)c(N)nc12`?
Bfl-1 A1 inh: 1.1; UPR CHOP act: 26.5; MC4R barr agon: 3.5; MC4R antagonist: -6.0; UPR XBP1 act: 90.6*; UPR XBP1 confirm: 47.8*

How did CN1C(=O)/C(=N\OC(=O)c2cccc3ccccc23)c2ccccc21 do in these assays?
Bfl-1 A1 inh: -0.2; UPR CHOP act: 6.2; MC4R barr agon: -0.9; MC4R antagonist: -11.5; UPR XBP1 act: 42.5*; UPR XBP1 confirm: 5.3

How did Cc1cccc(N2CCN(C(=O)COc3noc4nc(C)cc(C)c34)CC2C)c1 (centres undefined) do in these assays?
MC4R barr agon: 2.1; MC4R antagonist: 8.9

Results for COc1ccc(-n2nc3c(N4CCC(C(=O)NCCc5ccccc5C)CC4)nnc(C)c3c2C)cc1 ?
Bfl-1 A1 inh: -1.3; UPR CHOP act: 0.2; MC4R barr agon: -3.8; MC4R antagonist: 5.4; UPR XBP1 act: 50.4*; UPR XBP1 confirm: 0.1

Results for Cc1ccc(S(=O)(=O)N2C[C@@H](C)[C@]3(C2)[C@H](O)[C@H](OC(=O)NC2CCCC2)C[C@H]2C(=O)N(c4ccccc4)C(=O)[C@H]23)cc1 ?
MC4R barr agon: -0.9; MC4R antagonist: 3.0

How did Cc1cc(C)cc(NCc2cc(=O)oc3cc(-c4ccccc4)c(O)cc23)c1 do in these assays?
Bfl-1 A1 inh: -1.5; UPR CHOP act: -1.1; MC4R barr agon: 3.8; MC4R antagonist: 5.0; UPR XBP1 act: 3.5

How did COc1ccc(/C=C/C(=O)NC(=S)NCCc2ccc(OC)c(OC)c2)cc1 do in these assays?
Bfl-1 A1 inh: 7.2*; UPR CHOP act: -0.7; MC4R barr agon: 17.2*; MC4R antagonist: -9.1; UPR XBP1 act: 69.3*; UPR XBP1 confirm: 1.1

What do the screens show for `Clc1ccccc1-c1ccc(/C=N/Nc2nncc(-c3ccccc3)n2)o1`?
Bfl-1 A1 inh: 0.7; UPR CHOP act: -1.2; MC4R barr agon: -2.0; MC4R antagonist: -3.7; UPR XBP1 act: 40.9*; UPR XBP1 confirm: 27.8

What do the screens show for `COc1ccc(C(=O)Oc2cc3c4c(c2)C(C)=CC(C)(C)N4C(=O)C3=O)cc1OC`?
Bfl-1 A1 inh: -1.5; UPR CHOP act: 3.6; MC4R barr agon: 0.8; MC4R antagonist: -9.2; UPR XBP1 act: 64.7*; UPR XBP1 confirm: 30.8*

How did CCOC(=O)c1ccc(NC(=O)CN2C(=O)C(C)SC(C)C2=O)cc1 (centres undefined) do in these assays?
Bfl-1 A1 inh: 0.1; UPR CHOP act: 1.5; MC4R barr agon: -2.0; MC4R antagonist: 1.5; UPR XBP1 act: -0.5

How did CN(C)c1ccc(/C=N/NC(=O)c2ccc(NC(=O)c3ccccc3)cc2)cc1 do in these assays?
Bfl-1 A1 inh: 0.7; UPR CHOP act: 5.0; MC4R barr agon: 1.5; MC4R antagonist: 7.3; UPR XBP1 act: 189.1*; UPR XBP1 confirm: 82.8*

What do the screens show for `O=C(COC(=O)c1cncc(Br)c1)NCc1ccc(Cl)cc1`?
Bfl-1 A1 inh: 0.6; UPR CHOP act: 0.4; MC4R barr agon: -0.4; MC4R antagonist: 6.3; UPR XBP1 act: 0.1

How did O=C(/C=C/c1cc([N+](=O)[O-])ccc1OC(F)F)Nc1cccc([N+](=O)[O-])c1 do in these assays?
UPR CHOP act: 7.8; MC4R barr agon: -0.5; MC4R antagonist: 3.1; UPR XBP1 act: 102.4*; UPR XBP1 confirm: 27.8*

How did COc1cc(CN2CCC(Oc3cc(C(=O)NC4CC4)ccc3OC)CC2)cc(OC)c1 do in these assays?
Bfl-1 A1 inh: 0.4; UPR CHOP act: -1.2; MC4R barr agon: -1.6; MC4R antagonist: -4.0; UPR XBP1 act: -0.4

How did CSC1=NC(C)(C)C=C(/C=C/c2ccc(Cl)cc2)N1 do in these assays?
Bfl-1 A1 inh: 0.6; UPR CHOP act: 7.7; MC4R barr agon: -1.3; MC4R antagonist: -5.9; UPR XBP1 act: 34.6*; UPR XBP1 confirm: 45.4*

How did COc1cccc(C(=O)Oc2cc3c4c(c2)C(C)=CC(C)(C)N4C(=O)C3=O)c1 do in these assays?
Bfl-1 A1 inh: -0.2; UPR CHOP act: 3.3; MC4R barr agon: 1.0; MC4R antagonist: -20.9; UPR XBP1 act: 50.4*; UPR XBP1 confirm: 253.4*

Results for CCOCCn1c(CN2CCN(c3ccc(F)cc3)CC2)nc2c1c(=O)n(C)c(=O)n2C ?
Bfl-1 A1 inh: 0.5; UPR CHOP act: -0.8; MC4R barr agon: 1.2; MC4R antagonist: 16.7; UPR XBP1 act: -1.6

How did Cc1ccnc(N/C=C(\C#N)c2nc(-c3cccc(Br)c3)cs2)c1 do in these assays?
Bfl-1 A1 inh: 0.2; UPR CHOP act: 2.5; MC4R barr agon: -1.3; MC4R antagonist: 3.6; UPR XBP1 act: 91.0*; UPR XBP1 confirm: 94.3*

What do the screens show for `CCOC(=O)c1c(-c2ccccc2)csc1NC(=O)CCN1C(=O)c2ccccc2C1=O`?
Bfl-1 A1 inh: -0.1; UPR CHOP act: -0.8; MC4R barr agon: 0.9; MC4R antagonist: 19.1; UPR XBP1 act: 0.0
